Activity calls are given as the source filed them. The calls are words filed in the database; no cut-off is given here.

Data on one molecule can be found in ChEMBL document CHEMBL4346709, “Design and Optimization Leading to an Orally Active TTK Protein Kinase Inhibitor with Robust Single Agent Efficacy” (J Med Chem, 2019).

Data set [1] can be described thus: Toxicity in CB17 SCID mouse xenografted with human CAL51 cells assessed as loss of body weight at 30 mg/kg, po […] for 16 days and measured up to 31 days. The data set is classed as organism-based. The settings on record: in vivo. Put shortly: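 Female CB17 SCID mice bearing subcutaneous CAL-51 xenografts (2×10^6 cells). Oral dosing once weekly at 30-120 mg/kg, or 30 mg/kg BID once weekly, for 16 days. Body weight loss tracked alongside tumour measurements, against vehicle.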

A short description of data set [2]: Cmax in CB17 SCID mouse at 30 mg/kg, po. The settings on record: in vivo. On the set-up: dose 30 mg/kg, route oral. Type of data set: ADME, organism-based. An outline of the steps:
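Oral PK in SCID mice at 30 mg/kg. Compound is formulated either in CMCT (0.5% CMC/0.25% tween-80) or in 5% TPGS, 10% captisol, 50 mM citrate buffer, depending on compound. Cmax and AUC are measured.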

The target in data set [3] is T1, Dual specificity protein kinase TTK (Homo sapiens, UniProt P33981).
T1 sequence (P33981 whole entry): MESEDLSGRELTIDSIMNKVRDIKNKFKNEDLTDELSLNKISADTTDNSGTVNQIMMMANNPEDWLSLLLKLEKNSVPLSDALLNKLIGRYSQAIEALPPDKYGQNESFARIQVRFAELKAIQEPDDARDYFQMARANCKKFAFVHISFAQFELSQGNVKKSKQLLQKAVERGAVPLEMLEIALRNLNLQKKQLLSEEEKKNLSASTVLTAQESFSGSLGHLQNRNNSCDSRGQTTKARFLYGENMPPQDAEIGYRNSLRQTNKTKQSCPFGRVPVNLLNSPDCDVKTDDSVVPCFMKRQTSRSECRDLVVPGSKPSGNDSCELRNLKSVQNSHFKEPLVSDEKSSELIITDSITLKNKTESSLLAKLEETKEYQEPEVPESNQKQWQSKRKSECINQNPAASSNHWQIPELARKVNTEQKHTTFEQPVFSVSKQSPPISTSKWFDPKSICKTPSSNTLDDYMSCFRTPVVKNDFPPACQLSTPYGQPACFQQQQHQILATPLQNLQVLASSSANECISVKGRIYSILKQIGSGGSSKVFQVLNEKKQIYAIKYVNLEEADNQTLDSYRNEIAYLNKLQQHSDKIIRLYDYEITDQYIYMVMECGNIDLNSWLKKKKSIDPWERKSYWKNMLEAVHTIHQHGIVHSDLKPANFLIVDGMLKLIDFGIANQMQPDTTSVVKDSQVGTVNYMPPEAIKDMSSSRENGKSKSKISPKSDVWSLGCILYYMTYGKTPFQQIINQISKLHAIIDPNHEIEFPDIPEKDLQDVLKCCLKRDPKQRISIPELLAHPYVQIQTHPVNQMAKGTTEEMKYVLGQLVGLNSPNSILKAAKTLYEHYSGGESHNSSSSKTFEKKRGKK
The data set can be described thus: Inhibition of TTK in human CAL51 cells assessed as decrease in phosphorylated TTK T686 levels after 1 hr by Western blot analysis. The data set is classed as cell-based. On the technique in general: A western blot detects proteins with antibodies after separation by electrophoresis.

The target in data set [4] is LRRK2 (Homo sapiens, UniProt Q5S007). The data set can be described thus: Inhibition of recombinant human GST-tagged LRRK2 catalytic domain (970 to 2527 residues) expressed in baculovirus expression system at 3 uM using LRRKtide as substrate measured after 1 hr by Alexa fluor-647 ADP tracer-based ADAPTA assay relative to control. The note with it: probe LRRKtide. An outline of the steps:
(§1)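 Kinase selectivity panel: single-point assessment at 3 µM, n=1.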

Data set [5] deals with CAL-51. Put plainly: Induction of apoptosis in human CAL51 cells xenografted in CB17 SCID mouse assessed as activation of cleaved caspase-3 at 10 mg/kg, po measured after 1 to 48 hrs by MSD electrochemiluminescent immunoassay relative to control. Type of data set: functional. An outline of the steps:
(§2)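 CB17 SCID mice bearing CAL-51 tumours of 300-500 mm3 given compound orally. At preset time points the mice were euthanised and the tumours dissected and snap-frozen in liquid nitrogen. pHH3 Ser10 or cleaved caspase measured by MSD electrochemiluminescent immunoassay kit. Data are mean ± SEM.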
For orientation: A xenograft is tissue or cells of one species grown in another, often human tumour cells in immunodeficient mice.

The target of data set [6] is T2, Dual specificity tyrosine-phosphorylation-regulated kinase 3 (Homo sapiens, UniProt O43781).
T2 sequence (O43781 whole entry): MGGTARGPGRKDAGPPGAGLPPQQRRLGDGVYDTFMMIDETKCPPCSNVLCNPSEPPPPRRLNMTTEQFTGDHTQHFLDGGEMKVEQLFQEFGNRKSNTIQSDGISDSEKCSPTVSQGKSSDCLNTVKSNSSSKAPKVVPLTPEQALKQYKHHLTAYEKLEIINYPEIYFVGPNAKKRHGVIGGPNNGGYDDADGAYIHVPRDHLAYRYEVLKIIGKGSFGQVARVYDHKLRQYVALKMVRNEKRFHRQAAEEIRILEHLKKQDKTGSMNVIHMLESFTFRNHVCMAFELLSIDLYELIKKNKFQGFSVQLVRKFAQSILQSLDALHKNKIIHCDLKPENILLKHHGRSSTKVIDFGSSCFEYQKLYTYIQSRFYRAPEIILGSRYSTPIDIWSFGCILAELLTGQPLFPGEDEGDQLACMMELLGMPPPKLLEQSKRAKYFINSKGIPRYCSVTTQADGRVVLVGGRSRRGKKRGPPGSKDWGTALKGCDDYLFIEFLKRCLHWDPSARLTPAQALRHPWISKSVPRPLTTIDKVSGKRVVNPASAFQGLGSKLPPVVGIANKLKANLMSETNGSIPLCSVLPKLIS
Put plainly: Inhibition of recombinant human full length GST-tagged DYRK3 expressed in baculovirus expression system by Z'-LYTE assay.

Data set [7] concerns the target T1, Dual specificity protein kinase TTK. Put plainly: Inhibition of Kinase Tracer 236 binding to recombinant human full-length GST-tagged TTk expressed in baculovirus expression system measured after 1 hr by LanthaScreen Eu--kinase binding assay.
Data set [8] concerns the target Leucine-rich repeat serine/threonine-protein kinase 2 (Homo sapiens, UniProt Q5S007, G2019S). Put plainly: Inhibition of recombinant human GST-tagged LRRK2 G2019S mutant catalytic domain (970 to 2527 residues) expressed in baculovirus expression system using LRRKtide as substrate measured after 1 hr by Alexa-fluor-647 ADP tracer-based ADAPTA assay.
In data set [9] the target is Mitogen-activated protein kinase 8 (Homo sapiens, UniProt P45983). Put plainly: Inhibition of recombinant human full length His-tagged JNK1 expressed in baculovirus expression system at 3 uM by Z'-LYTE assay relative to control. Put shortly: as §1
Data set [10] is described as follows: AUC in rat at 10 mg/kg, po. The data set is classed as ADME, organism-based. The note with it: in vivo. An outline of the steps:
(§3)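 Rat oral PK at 10 mg/kg. Compound is given as a solution in CMCT (0.5% CMC/0.25% tween-80) or formulated in 5% TPGS, 10% captisol, 50 mM citrate buffer. Cmax and AUC are recorded.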

A short description of data set [11]: Cmax in rat at 10 mg/kg, po. Details: dose 10 mg/kg, route oral. The note with it: in vivo. Type of data set: ADME, organism-based. An outline of the steps: as §3
The subject of data set [12] is Mus musculus. The data set can be described thus: Inhibition of mitosis in human CAL51 cells xenografted in CB17 SCID mouse assessed reduction in pHH3 ser10 level at 30 mg/kg, po administered as single dose measured up to 48 hrs by MSD electrochemiluminescent immunoassay. Type of data set: functional, organism-based. Put shortly: as §2

Leucine-rich repeat serine/threonine-protein kinase 2, sequence (Q5S007 whole entry G2019S, the tested form may be a part): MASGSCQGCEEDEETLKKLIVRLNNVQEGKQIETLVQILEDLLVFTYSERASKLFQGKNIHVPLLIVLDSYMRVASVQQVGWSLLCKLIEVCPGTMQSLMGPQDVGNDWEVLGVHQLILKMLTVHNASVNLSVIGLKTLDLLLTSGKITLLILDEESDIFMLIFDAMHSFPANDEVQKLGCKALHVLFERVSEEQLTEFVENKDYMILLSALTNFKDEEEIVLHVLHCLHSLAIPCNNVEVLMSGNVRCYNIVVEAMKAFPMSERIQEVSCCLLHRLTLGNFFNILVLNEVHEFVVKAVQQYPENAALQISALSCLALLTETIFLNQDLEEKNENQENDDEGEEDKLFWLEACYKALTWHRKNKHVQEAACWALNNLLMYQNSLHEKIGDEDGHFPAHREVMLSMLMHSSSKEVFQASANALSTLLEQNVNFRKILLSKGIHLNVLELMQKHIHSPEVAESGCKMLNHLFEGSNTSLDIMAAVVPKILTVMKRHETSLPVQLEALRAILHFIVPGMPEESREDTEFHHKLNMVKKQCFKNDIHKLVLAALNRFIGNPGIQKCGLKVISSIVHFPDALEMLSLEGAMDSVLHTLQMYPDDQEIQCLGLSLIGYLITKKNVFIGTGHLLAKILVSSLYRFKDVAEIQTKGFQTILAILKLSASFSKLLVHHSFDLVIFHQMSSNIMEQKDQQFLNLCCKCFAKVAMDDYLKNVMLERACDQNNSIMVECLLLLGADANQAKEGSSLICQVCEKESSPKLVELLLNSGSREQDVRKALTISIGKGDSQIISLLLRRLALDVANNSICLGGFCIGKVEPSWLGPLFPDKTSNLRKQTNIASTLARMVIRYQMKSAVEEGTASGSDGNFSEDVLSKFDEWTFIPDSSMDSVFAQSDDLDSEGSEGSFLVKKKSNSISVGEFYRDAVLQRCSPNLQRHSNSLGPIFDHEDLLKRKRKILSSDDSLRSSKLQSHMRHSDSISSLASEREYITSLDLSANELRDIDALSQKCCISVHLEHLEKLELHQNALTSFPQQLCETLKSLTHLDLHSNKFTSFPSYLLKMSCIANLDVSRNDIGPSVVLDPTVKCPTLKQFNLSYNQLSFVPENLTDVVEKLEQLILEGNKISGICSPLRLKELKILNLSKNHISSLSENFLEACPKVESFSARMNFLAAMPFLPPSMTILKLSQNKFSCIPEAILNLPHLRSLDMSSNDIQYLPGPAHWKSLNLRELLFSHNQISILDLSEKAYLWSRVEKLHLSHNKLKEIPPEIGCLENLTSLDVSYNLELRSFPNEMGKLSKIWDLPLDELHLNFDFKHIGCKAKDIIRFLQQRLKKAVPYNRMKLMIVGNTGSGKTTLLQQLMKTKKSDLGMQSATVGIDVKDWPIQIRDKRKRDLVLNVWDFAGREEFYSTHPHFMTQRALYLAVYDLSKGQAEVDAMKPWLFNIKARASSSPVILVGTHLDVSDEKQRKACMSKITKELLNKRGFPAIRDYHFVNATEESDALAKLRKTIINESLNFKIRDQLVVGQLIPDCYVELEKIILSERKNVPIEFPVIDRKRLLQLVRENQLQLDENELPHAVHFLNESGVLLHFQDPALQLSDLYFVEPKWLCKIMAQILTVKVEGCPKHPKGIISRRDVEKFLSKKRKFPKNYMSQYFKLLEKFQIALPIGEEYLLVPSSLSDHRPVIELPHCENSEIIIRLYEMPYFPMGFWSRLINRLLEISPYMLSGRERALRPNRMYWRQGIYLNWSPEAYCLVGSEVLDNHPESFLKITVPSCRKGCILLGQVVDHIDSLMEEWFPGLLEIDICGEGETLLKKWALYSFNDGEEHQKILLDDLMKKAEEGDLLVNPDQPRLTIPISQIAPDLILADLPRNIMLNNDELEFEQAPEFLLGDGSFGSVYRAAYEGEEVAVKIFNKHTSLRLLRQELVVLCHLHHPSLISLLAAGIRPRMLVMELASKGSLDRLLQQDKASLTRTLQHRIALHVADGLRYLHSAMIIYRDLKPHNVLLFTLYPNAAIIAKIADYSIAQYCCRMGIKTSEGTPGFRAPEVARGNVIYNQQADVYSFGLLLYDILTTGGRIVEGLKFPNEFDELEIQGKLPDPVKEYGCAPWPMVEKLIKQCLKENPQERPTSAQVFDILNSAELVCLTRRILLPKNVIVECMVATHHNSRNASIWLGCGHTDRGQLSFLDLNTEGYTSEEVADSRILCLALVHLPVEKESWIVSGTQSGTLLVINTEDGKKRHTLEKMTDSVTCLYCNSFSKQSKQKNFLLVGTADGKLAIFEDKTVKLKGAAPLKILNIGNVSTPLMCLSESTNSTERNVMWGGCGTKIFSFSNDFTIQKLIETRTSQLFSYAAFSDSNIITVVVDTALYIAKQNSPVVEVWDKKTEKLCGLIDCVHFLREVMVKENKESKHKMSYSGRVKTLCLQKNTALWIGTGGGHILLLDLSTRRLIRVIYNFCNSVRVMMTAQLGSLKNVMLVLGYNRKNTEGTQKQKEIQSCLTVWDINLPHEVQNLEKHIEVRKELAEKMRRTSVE
Mitogen-activated protein kinase 8, sequence (P45983 whole entry): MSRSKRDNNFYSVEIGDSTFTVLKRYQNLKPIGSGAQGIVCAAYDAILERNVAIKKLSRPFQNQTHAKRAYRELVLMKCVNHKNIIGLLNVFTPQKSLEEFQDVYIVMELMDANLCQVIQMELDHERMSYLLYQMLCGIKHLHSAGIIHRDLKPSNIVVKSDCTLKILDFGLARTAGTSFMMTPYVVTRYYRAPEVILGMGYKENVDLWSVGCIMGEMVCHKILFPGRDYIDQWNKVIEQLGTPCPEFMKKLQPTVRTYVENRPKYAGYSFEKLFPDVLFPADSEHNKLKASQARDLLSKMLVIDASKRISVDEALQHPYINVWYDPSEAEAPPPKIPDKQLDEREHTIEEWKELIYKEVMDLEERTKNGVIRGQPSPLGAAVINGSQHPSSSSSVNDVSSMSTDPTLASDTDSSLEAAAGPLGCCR
LRRK2, sequence (Q5S007 whole entry, the tested form may be a part): as the sequence (Q5S007 whole entry G2019S, the tested form may be a part) above, with S2019G counted along it

As usually defined, the Cmax is the highest concentration seen after dosing. Broadly, the IC50 is the midpoint of a concentration-inhibition curve. In general, inhibition refers to the relative decrease from the control value, in per cent. Broadly, the AUC is concentration integrated over time. A high value points to high exposure. In the case of `C[C@@H](Oc1cc(C(=O)N(C)C)ccc1Nc1nc(O[C@H]2CC[C@@](C)(O)CC2)c2c(Cl)c[nH]c2n1)C(F)(F)F`, the Activity result in data set [1] is reported as “Non-Toxic”; in data set [5], 159%. Besides, the Cmax is 5.2 µM in [2] and 4.35 µM in [11]. Also, the IC50 in data set [3] worked out at 11000 pM; in data set [6], 104 pM; in data set [7], 700 pM; in [8] it was 1 pM. Besides, in [4], the inhibition at 1 h, 3 µM is over 80%. Besides, the inhibition in data set [9] is over 80%. This molecule showed an exposure (AUC) in data set [10] of 26 to 26.3 µM·h. Also, the inhibition result in [12] was “Active”.
